Laboratory results published in ChEMBL document CHEMBL3227967, “Quantitative structure-activity relationships in 1-aryl-2-(alkylamino)ethanol antimalarials” (J Med Chem, 1979).

Assay: Lipophilicity, log P of the compound in 0.1 N HCl solution
Format: physicochemical
Conditions: 0.1 N HCl solution; read-out: logP
Procedure, shortened: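 Partition coefficients of the hydrochloride salts were measured from 0.1 N HCl solution unless a footnote says otherwise. Some entries were not measured. They were calculated by adding the Δlog P of the corresponding phenanthrene analogues to the measured log P of a reference hydrochloride.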

Row | SMILES | logP
1 | NCC(O)c1cc2ccc(C(F)(F)F)cc2c2cc(C(F)(F)F)ccc12 (stereo not given) | 2.19
2 | CCN(CC)CC(O)c1ccc(Cl)c2c(C)ccnc12 (stereo not given) | 0.68
3 | CCCCN(CCCC)CC(O)c1c(Br)c(-c2ccccc2)nc2ccccc12 (stereo not given) | 3.86
4 | CN(C)CC(O)c1cc(-c2ccccc2)nc(-c2ccccc2)c1 (stereo not given) | 2.25
5 | OC(CC1CC2CCN1CC2)c1cc2ccccc2c2cc(Br)ccc12 (stereo not given) | 2.98
6 | CCCCCN(CCCCC)CC(O)c1cc(-c2ccccc2)nc(-c2ccccc2)c1 (stereo not given) | 5.18
7 | CNCC(O)c1cc(-c2ccccc2)nc(-c2ccccc2)c1 (stereo not given) | 2.15
8 | CCCCN(CCCC)CC(O)c1cnc2c(C(F)(F)F)cccc2c1Cl (stereo not given) | 2.63
9 | CCN(CC)CC(O)c1cc(-c2ccccc2)nc(-c2ccccc2)c1 (stereo not given) | 2.54
10 | CCCCN(CCCC)CC(O)c1cc(OC)c2cc(OC)c(Cl)cc2n1 (stereo not given) | 1.71
11 | CCCCCCN(CCCCCC)CC(O)c1cc2ccccc2c2ccccc12 (stereo not given) | 4.94
12 | OC(CN1C=COC=C1)c1cc(-c2ccc(F)cc2)nc2cc(F)ccc12 (stereo not given) | 0
13 | OC(CN1C=CN(c2ccccc2)C=C1)c1cc(-c2ccc(F)cc2)nc2cc(F)ccc12 (stereo not given) | 4.26
14 | OC(CN1C=CN(c2ccccc2)C=C1)c1cc(-c2ccc(Cl)cc2)nc2cc(Cl)ccc12 (stereo not given) | 5.4
15 | CCCCCCCN(CCCCCCC)CC(O)c1cccc2ccc3c4ccccc4cc(Br)c3c12 (stereo not given) | 7.69
16 | CCCCNCC(O)c1cc(-c2ccccc2)nc(-c2ccccc2)c1 (stereo not given) | 3.47
17 | CCCCCNCC(O)c1cc(-c2ccccc2)nc(-c2ccccc2)c1 (stereo not given) | 3.97
18 | CCCCCCN(CCCCCC)CC(O)c1cc(-c2ccccc2)nc(-c2ccccc2)c1 (stereo not given) | 6.11
19 | CCCCN(CCCC)CC(O)c1cnc2c(Cl)cc(Cl)cc2c1 (stereo not given) | 2.46
20 | CCCCN(CCCC)CC(O)c1cc(-c2ccccc2)nc(-c2ccccc2)c1 (stereo not given) | 4.17
21 | CC(C)(C)CC(C)(C)NCC(O)c1c2ccccc2cc2ccccc12 (stereo not given) | 3.46
22 | CCCCCN(CCCCC)CC(O)c1cc2ccccc2c2ccccc12 (stereo not given) | 4.01
23 | OC(CN1C=CN(c2ccccc2)C=C1)c1cc(-c2ccc(Cl)cc2)nc2c(Cl)cc(Cl)cc12 (stereo not given) | 6.11
24 | CCCCN(CCCC)CC(O)c1c(Cl)cc(Cl)c2ncccc12 (stereo not given) | 2.46
25 | CCCCCCN(CCCCCC)CC(O)c1cc(Cl)c2nc(-c3ccccc3)ccc2c1 (stereo not given) | 5.65

Row | SMILES | logP
26 | CCCCN(CCCC)CC(O)c1cc(Cl)cc2cccnc12 (stereo not given) | 1.75
27 | CCN(CC)CC(O)c1cc(Cl)cc2c(C)ccnc12 (stereo not given) | 5.25
28 | CCCCCCCN(CCCCCCC)CC(O)c1cc2ccccc2c2ccccc12 (stereo not given) | 5.94
29 | CCCCN(CCCC)CC(O)c1ccc(Cl)c2c(C)ccnc12 (stereo not given) | 2.31
30 | CCNCC(O)c1cc(-c2ccccc2)nc(-c2ccccc2)c1 (stereo not given) | 2.59
31 | CCN1C=CN(CC(O)c2cc(-c3ccc(F)cc3)nc3cc(F)ccc23)C=C1 (stereo not given) | 3.32
32 | CCCCN(CCCC)CC(O)c1cnc2c(Cl)cc(Cl)cc2c1Cl (stereo not given) | 3.17
33 | CCC1C[N+]2(c3ccnc4ccc(OC(C)CO)cc34)CCC1CC2 (stereo not given) | 2.31
34 | CCN(CC)CC(O)c1cc(Cl)cc2cccnc12 (stereo not given) | 0.12
35 | CCCCCCN(CCCCCC)CC(O)c1ccc2cc(Cl)cc(Cl)c2n1 (stereo not given) | 4.4
36 | CCCCCCCN(CCCCCCC)CC(O)c1cc(-c2ccc(Br)cc2)nc(-c2ccc(Br)cc2)c1 (stereo not given) | 8.83
37 | CCCCCCN(CCCCCC)CC(O)c1cc(OC)c2cc(Cl)cc(Cl)c2n1 (stereo not given) | 4.38
38 | CCCN(CCC)CC(O)c1cc(-c2ccccc2)nc(-c2ccccc2)c1 (stereo not given) | 3.29
39 | CCC1C[N+]2(CC(O)c3ccnc4ccc(OC)cc34)CCC1CC2 (stereo not given) | 2.31
40 | CCCCN(CCCC)CC(O)c1cc(-c2cccc(O)c2)nc2c(Cl)cc(Cl)cc12 (stereo not given) | 3.75
41 | CCCCN(CCCC)CC(O)c1cc(-c2ccc(Cl)cc2)c2cc(Cl)cc(Cl)c2n1 (stereo not given) | 5.13
42 | CCCCCCCN(CCCCCCC)CC(O)c1cc2c(Cl)cc(Cl)cc2c2ccc(C)nc12 (stereo not given) | 6.01
43 | CCCCN(CCCC)CC(O)c1cc(-c2ccc(Cl)cc2)c2cc(OC)c(Cl)cc2n1 (stereo not given) | 4.4
44 | CCCCN(CCCC)CC(O)c1cccc2cc(Cl)ccc12 (stereo not given) | 2.19
45 | CCCCN(CCCC)CC(O)c1c(C)c(-c2ccc(C)cc2C)nc2c1ccc1ccccc12 (stereo not given) | 6
46 | CCCCCCCCCCN(CCCCCCCCCC)CC(O)c1ccc(Cl)c2ccccc12 (stereo not given) | 8.13
47 | CCCCN(CCCC)CC(O)c1cc(OC)c2cc(Cl)cc(Cl)c2n1 (stereo not given) | 2.44
48 | CCCCN(CCCC)CC(O)c1ccc2cc(OC)c(Cl)cc2n1 (stereo not given) | 1.73
49 | OC(CN1C=COC=C1)c1cc(-c2ccc(Cl)cc2)nc2cc(Cl)ccc12 (stereo not given) | 1.14
50 | CCCCCCCN(CCCCCCC)CC(O)c1cc2ccc(Cl)cc2c2cccnc12 (stereo not given) | 4.74

Second part, the compound after the results:

Row | logP | SMILES
51 | 4.03 | Cc1cc(-c2ccccc2)nc2c(C)cc(C(O)CN3CCCCCC3)cc12 (stereo not given)
52 | 3.62 | OC(CN1CCCCCC1)c1cc(Cl)c2nc(-c3ccccc3)ccc2c1 (stereo not given)
53 | 3.47 | Cc1cc(C(O)CN2CCCCCC2)cc2ccc(-c3ccccc3)nc12 (stereo not given)
54 | 1.71 | COc1ccc2nccc(C(O)CC3CCC(/C=C/Br)CN3)c2c1 (stereo not given)
55 | 1.37 | CCN(CC)CC(O)c1cc2ccccc2c2ccccc12 (stereo not given)
56 | 0.56 | CCN(CC)CC(O)c1ccc(Cl)c2ccccc12 (stereo not given)
57 | 2.37 | CCCCCNCC(O)c1cc(-c2ccccc2)nc2ccccc12 (stereo not given)
58 | 0.05 | OC(CC1CCCCN1)c1ccnc2ccccc12 (stereo not given)
59 | 2.27 | N#CCCN(CC(O)c1cc2ccccc2c2ccccc12)C1CCCCC1 (stereo not given)
60 | 2.3 | CCCCNCC(O)c1cc2ccccc2c2ccccc12 (stereo not given)
61 | 2.57 | CCCCN(CCCC)CC(O)c1cc(-c2ccccc2)nc2ccccc12 (stereo not given)
62 | 0.93 | OC(CC1CCCCN1)c1cc(C(F)(F)F)nc2ccccc12 (stereo not given)
63 | 0.59 | C=CCN(CC=C)CC(O)c1cc2ccccc2c2ccccc12 (stereo not given)
64 | 4.51 | CCCCCCN(CCCCCC)CC(O)c1cc(-c2ccccc2)nc2ccccc12 (stereo not given)
65 | 3.62 | OC(CN1CCCCCC1)c1ccc2c(Cl)cc(-c3ccccc3)nc2c1 (stereo not given)
66 | 2.3 | O=C(Nc1cccc(C(F)(F)F)c1)c1cc(C(O)CC2CCCCN2)c2cccc(C(F)(F)F)c2n1 (stereo not given)
67 | 2.56 | OC(CC1CCCCN1)c1cc(C2CCCCC2)nc2ccccc12 (stereo not given)
68 | 3.51 | OC(CN1CCCCC1)c1c2ccccc2nc2c1ccc1ccccc12 (stereo not given)

Row | logP | SMILES
69 | 0.98 | CNCC(O)c1cc2ccccc2c2ccccc12 (stereo not given)
70 | 1.69 | CCCN(CCC)CC(O)c1cc(-c2ccccc2)nc2ccccc12 (stereo not given)
71 | 1.73 | OC(CN1CCCCC1)c1cc2ccccc2c2sccc12 (stereo not given)
72 | 3.74 | OC(CC1CC2CCC(CC2)C1)c1cc2ccccc2c2cc(Br)ccc12 (stereo not given)
73 | 2.69 | Cc1ccc(Oc2cc(C(O)CC3CCCCN3)c3ccccc3n2)cc1 (stereo not given)
74 | 2 | OCCN(CC(O)c1cc2ccccc2c2ccccc12)C1CCCCC1 (stereo not given)
75 | 2.01 | OC(c1cc2ccccc2c2ccccc12)C1CCCCN1 (stereo not given)
76 | 4.03 | CCCCCCCN(CCCCCCC)CC(O)c1cc2ncccc2c2ccccc12 (stereo not given)
77 | 0.99 | CCNCC(O)c1cc(-c2ccccc2)nc2ccccc12 (stereo not given)
78 | 1.86 | CCCNCC(O)c1cc2ccccc2c2ccccc12 (stereo not given)
79 | 1.42 | CCNCC(O)c1cc2ccccc2c2ccccc12 (stereo not given)
80 | 2.12 | CCCN(CCC)CC(O)c1cc2ccccc2c2ccccc12 (stereo not given)
81 | 0.55 | CNCC(O)c1cc(-c2ccccc2)nc2ccccc12 (stereo not given)
82 | 3.47 | Cc1cc(C(O)CN2CCCCCC2)c2nc(-c3ccccc3)ccc2c1 (stereo not given)
83 | 2.14 | O=C(O)c1ccc2cc(C(O)CC3CCCCN3)c3ccc(C(F)(F)F)cc3c2c1 (stereo not given)
84 | 1.87 | CCCCNCC(O)c1cc(-c2ccccc2)nc2ccccc12 (stereo not given)
85 | 3.4 | Cc1ccc(Oc2cc(C(O)CC3CCCCN3)c3cc(Cl)ccc3n2)cc1 (stereo not given)
